Measured values published in paper PMC11231753 (Biofilm, 2024).
Values after ≈ are worked out from the molar mass of the structure shown.

Key:
P. aeruginosa PAO1 = assay: MIC by broth microdilution against P. aeruginosa PAO1; assay type: cell-based, Pseudomonas aeruginosa
Outline: (§1)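 Strains maintained in LB (1 % peptone, 0.5 % yeast extract, 0.5 % NaCl). Broth microdilution in 96-well plates: 10⁶ CFU/mL exposed to serial two-fold dilutions of the test extract, overnight at 37 °C. MIC taken as the lowest concentration inhibiting growth. Amoxicillin-clavulanate and imipenem served as positive controls. Run in triplicate.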

[1] = tested on: P. aeruginosa PAO1 biofilm formation; assay: Inhibition of biofilm formation; assay type: cell-based, Pseudomonas aeruginosa; conditions: comparison of Fig. 5A, concentration not given
Outline: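 Biofilm grown in LB broth with 10⁵ CFU/mL PAO1 and serial dilutions of the test extract (7.81–500 μg/mL) at 37 °C overnight. Amoxicillin-clavulanate (3.9–250 μg/mL) and imipenem (0.015–0.97 μg/mL) served as reference antibiotics. Biomass was stained with crystal violet and read at 600 nm to give percent inhibition. Biofilm cells were also viewed by inverted microscope. Run in triplicate; mean ± standard deviation.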

P. aeruginosa = conditions: cited from earlier work
[2] = tested on: Klebsiella pneumoniae, Proteus mirabilis, Pseudomonas aeruginosa, and Shigella flexineri; conditions: cited from earlier work
C. violaceum 6267 = assay: MIC by broth microdilution against C. violaceum 6267; assay type: cell-based, Chromobacterium violaceum
Outline: as §1

[3] = tested on: violacein production by C. violaceum 6267; assay: Quantitative anti-QS assay: inhibition of violacein production in 96 well plates; assay type: cell-based, Chromobacterium violaceum

C[C@@H](O)[C@H]1C(=O)N2C(C(=O)O)=C(SCCN=CN)C[C@H]12 [Imipenem, imipenem]
MIC (P. aeruginosa PAO1; Pseudomonas aeruginosa, PAO1, read-out: MIC P. aeruginosa PAO1): 31.2 µg/mL (≈ 104 µM) | MIC P. aeruginosa PAO1 (P. aeruginosa PAO1; broth microdilution, overnight 37 °C): 31.25 µg/mL (≈ 104 µM) | Antibiofilm effect, percentage of inhibition [1]: 47.24%

O=c1c(O)c(-c2cc(O)c(O)c(O)c2)oc2cc(O)cc(O)c12 [myricetin]
MIC against P. aeruginosa ATCC 27853 (P. aeruginosa): 256 µg/mL (≈ 804 µM) | Concentration inhibiting bacterial growth of various Gram-negative bacteria [2]: 30 µg/mL

O=C/C=C/c1ccccc1 [Cinnamaldehyde]
MIC (C. violaceum 6267; Chromobacterium violaceum, 6267, read-out: MIC C. violaceum): 31.2 µg/mL (≈ 236 µM) | MIC C. violaceum (C. violaceum 6267; broth microdilution): 31.25 µg/mL (≈ 236 µM) | Anti-QS activity (concentration inhibiting violacein production) ([3]; C. violaceum 6267): 7.81 µg/mL | percentage of inhibition (violacein production) ([3]; at the anti-QS concentration printed beside the value): 87.8 ± 2.32% | Inhibition of violacein production ([3]; ½ MIC (n-BuOH fraction 125 μg/mL; ethanolic extract 250 μg/mL)): 93.4%
